14-3-3 Bad inh – disrupts binding of bovine 14-3-3 zeta to phospho-Bad peptide. P63103. TR-FRET 14-3-3zeta/Dy647-pBad peptide displacement, 1 h. inhibition, % at 21.7 µM. hit rate 0.71% among 220,000. AID 781;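 active = inhibition above about 70%, limit read from the data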;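 note: 0% = full 14-3-3 plus peptide FRET controls and 100% = background without 14-3-3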
Target sequence (P63103 whole entry, looked up): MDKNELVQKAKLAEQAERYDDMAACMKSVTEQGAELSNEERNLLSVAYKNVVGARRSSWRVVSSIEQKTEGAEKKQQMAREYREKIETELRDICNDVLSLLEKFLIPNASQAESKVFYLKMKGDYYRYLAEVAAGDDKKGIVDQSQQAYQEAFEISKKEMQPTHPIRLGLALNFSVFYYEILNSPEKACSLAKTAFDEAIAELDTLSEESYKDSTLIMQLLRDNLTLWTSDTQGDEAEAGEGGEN
ROMK mod – human ROMK K+ channel modulation, primary screen | Tet-inducible ROMK, thallium flux fluorescence; actives lie on both sides | B-score at 10 µM | hit rate 2% among 130,000 | AID 1918;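 active = signal ratio slope over the read window, or its plate-corrected B-score, at least 3 SD from the plate mean, either direction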;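 note: B-score of the F/F0 ratio slope over 7 to 12 s after thallium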
RBBP9 inh – human RBBP9 hydrolase inhibition; O75884; recombinant RBBP9, FP-Rh probe fluorescence polarization; inhibition, % at 7.94 µM; hit rate 0.2% among 220,000;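 active = inhibition above the campaign mean of all tested compounds plus 3 SD, cut at about 14% in these data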;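 note: plate controls were DMSO wells with RBBP9 for no effect and wells lacking RBBP9 protein for full effect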
Target sequence (O75884 whole entry, looked up): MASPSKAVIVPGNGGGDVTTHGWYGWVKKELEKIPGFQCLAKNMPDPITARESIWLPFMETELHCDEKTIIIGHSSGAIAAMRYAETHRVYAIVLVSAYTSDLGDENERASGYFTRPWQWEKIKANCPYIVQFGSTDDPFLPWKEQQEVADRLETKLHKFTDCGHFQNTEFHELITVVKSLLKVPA
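system = RBBP9 protein | input = RBBP9 at 2.5 µM in dispensed solution, before mixing | measured by = fluorescence polarization (mP), excitation 525 nm, emission 598 nm | incubation = enzyme-compound preincubation 30 min, then probe labeling 45 min, 25 °C | buffer or medium = Tris-NaCl-Pluronic buffer, pH 8.0 | compound = single dose 7.94 µM | also added = FP-Rh probe, 375 nM dispensing solution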
Cl transport mod – modulators of human KCC2 chloride dependent transport. Q9H2X9. KCC2 cells, thallium flux FluoZin-2 fluorescence. B-score of Tl+ flux slope (higher = more flux/activation; lower = inhibition) at 10 µM. hit rate 2.2% among 190,000. AID 1456;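 active = thallium flux slope and its plate-corrected score both differing from the plate sample mean at a set confidence after two filtering rounds, in either direction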;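 note: slope of fluorescence scaled to starting intensity during 10 to 20 s after thallium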
WT yeast gro inh – growth inhibition of WT yeast, mitochondrial fusion screen | mitochondrial fusion phenotypic screen, WT strain | inhibition, % at 10 µM | hit rate 2.1% among 190,000 | AID 1362; in the data active = inhibition above about 58%; tested in S. cerevisiae
NCF1 inh – inhibitors of human p47phox binding | P14598 | p47phox/p22phox peptide binding, fluorescence polarization, 2 h | inhibition, % at 24.7 µM | hit rate 0.53% among 220,000;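 active = inhibition above about 30%, limit read from the data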;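 note: 0% = p47phox with labelled peptide and 100% = labelled peptide alone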
The depositor's hits bear a star; i = inactive; . = no result shown; [ ] = remark or other dose. Hits are enriched below; roughly 5.8% of the tested compounds scored in any of these assays.

SMILES	14-3-3 Bad inh	ROMK mod	RBBP9 inh	Cl transport mod	WT yeast gro inh	NCF1 inh
O=S(=O)(c1ccccc1)c1cnc(-c2cccnc2)nc1-c1ccc(Cl)cc1Cl	2	.	-8	-0.11	67*	-14
Cc1cc(C)c2nc3nc(C)c(C)cc3c(N)c2c1	-1	-1.5	-6	-1.3	33	35*
Cc1ccc(N2C(=N)/C(=C3/Nc4ccccc4S3)C(c3ccccc3)C2=O)cc1 (centres undefined)	1	.	-2	-0.38	83*	-5
CCOC(=O)CSc1ccc2nnc(CCNS(=O)(=O)c3ccccc3)n2n1	83*	1.6	4	-0.0023	-8	.
CC1CC(C)CN(CCOc2ccc(Cl)cc2Cl)C1 (centres undefined)	72*	-0.78	-7	-1.7	58	-18
O=C(CC(C(=O)NCc1ccccc1)c1nc2ccccc2c(=O)[nH]1)NCc1ccccc1 (centres undefined)	-2	.	-5	.	.	-28
Cc1nn(CCC(N)=O)c2nc(-c3cccs3)cc(C(F)(F)F)c12	-9	0.0077	-4	0.1	-2	-7
COCCCNC(=O)/C(C#N)=C/c1cccc(NC(=O)c2ccccc2Cl)c1	6	.	-6	0.064	1	-10
CSC(=S)N/N=C(\C)c1ccccc1	-29	10*	-1	143*	65*	-9
C#CCOCCOCCOCCNc1nc(N2CCN(C(=O)[C@H](Cc3cc4ccccc4[nH]3)n3cc([C@@H](N)C(C)CC)nn3)CC2)nc(N2CCN(C(=O)[C@H](Cc3cc4ccccc4[nH]3)n3cc([C@@H](N)Cc4ccc(O)cc4)nn3)CC2)n1 (some centres undefined)	42	.	-11	-2	-2	79*
CCOC(=S)SCC(=O)Nc1nc(-c2ccc(Br)cc2)cs1	-8	0.12	-21	-0.47	74*	-23
Cc1nc2cc(NS(=O)(=O)c3c(C)c(C)cc(C)c3C)ccc2s1	-5	.	-7	-1.4	69*	-8
CN(C)S(=O)(=O)c1ccc(C(=O)Nc2nnc(-c3ccco3)o2)cc1	-15	.	-5	-0.18	-6	3
Cn1ncc(Br)c1C(=O)NC(=S)N1CCN(c2ccccn2)CC1	-10	0.14	-4	0.66	10	10
O=C1N=C(N2CCOCC2)S/C1=C/c1cc2c(cc1[N+](=O)[O-])OCO2	8	.	-3	-0.12	.	-3
CCOC(=O)c1ccc(CNCc2ccccc2)cc1	-2	-0.12	-3	1	-25	12
COc1ccc(N/N=C(\C#N)C(=N)N2CCCCC2)cc1	-6	.	7	0.99	.	4
Cc1ccc(S(=O)(=O)N2CCOC2CNC(=O)C(=O)NCc2ccncc2)cc1 (centres undefined)	6	0.27	-6	1.2	.	-2
CCOC(=O)C1ON2CCCCC2C1(O)C(F)(F)F (centres undefined)	-6	0.38	4	-0.21	-13	3
CCn1c(=O)c(-[n+]2ccccc2)c(O)c2ccccc21	72*	.	-2	.	-11	-1
CCOC(=O)c1cc(C)nc(Sc2ccc(C)cc2)c1C#N	2	0.027	-8	0.8	.	-2
CCN1C(=O)N(S(=O)(=O)c2ccc(C)cc2)[C@@H](c2ccccc2)C(C(=O)OC)=C1C	4	.	.	-0.87	.	-11
O=C(Nc1ccccc1)Nc1cc(Cl)cc(Cl)c1	-9	-0.099	-51	0.21	89*	-18
C=CCNc1nc(S(=O)Cc2ccc(C)cc2)nc2c1CCCC2 (centres undefined)	3	-0.16	-6	-2.5	14	-4
Cc1ccc2cc(CCNC(=O)Cc3cccs3)c(=O)[nH]c2c1	-11	-2	2	0.078	-8	-8
SMILES	14-3-3 Bad inh	ROMK mod	RBBP9 inh	Cl transport mod	WT yeast gro inh	NCF1 inh
O=C(Nc1ccccc1NS(=O)(=O)c1ccc(F)cc1)C1CCC1	-6	0.13	3	0.7	-12	-11
Oc1ccc2ccccc2c1/C=N/c1nc2c(s1)CCCC2	20	-0.88	1	1.4	80*	-12
CCOC(=O)C1CCN(C(=O)Cc2ccc(OC)c(OC)c2)CC1	-6	.	-6	-0.044	72*	7
CCN1CCN(c2ccc(S(=O)(=O)N3CCCC3)cn2)CC1	-10	0.4	-8	-0.63	-7	-11
COc1ccc(/C=N/Nc2ncnc3c2[nH]c2ccccc23)c(OC)c1OC	49	-0.029	-7	1.7	6	15
C#CCNC(=O)C1=C[C@@H](c2cn(C(C)=O)c3ccccc23)C[C@@H](OCc2ccc(CO)cc2)O1	2	.	-1	-1.2	-13	.
Cc1cccc(CC2CC(=O)N(c3nc4ccccc4s3)C2=O)c1 (centres undefined)	-6	-0.44	3	-0.73	-2	1
CC(C)C(=O)NCCc1nc2ccccc2n1CCCOc1ccc(Cl)cc1	0	.	-9	-1.6	70*	-12
CCn1cc(C(=O)NNC(=O)c2ccc(Cl)cc2)c(=O)c2ccc(C)nc21	-18	-0.011	-4	0.067	-3	-16
CCc1ccccc1NC(=O)/C(=C/c1ccco1)c1ccccc1	.	-1.4	-5	-1.4	59*	-84
CCc1ccc(C(=O)N/N=C/c2cccc3ccccc23)nc1	-26	-0.12	-1	0.084	-1	-5
COc1ccc(NC(=O)Cc2coc3cc(C)ccc23)cn1	-3	-0.32	-5	-1.4	-2	-10
CC(=O)Nc1ccc(NC(=O)C(C)Oc2ccc(Cl)cc2Cl)cc1 (centres undefined)	-7	.	-3	-0.15	7	2
COC(=O)COc1ccc(S(=O)(=O)Nc2ccccc2SC)cc1	-6	-0.85	0	-1.9	21	91*
O=C(/C=C/c1ccc(Br)o1)Nc1nnc(C2CC2)s1	-3	.	-10	-0.72	.	-74
N#Cc1ccc(N/N=C/c2cn(-c3ccccc3)nc2-c2ccccc2)c([N+](=O)[O-])c1	8	0.45	-5	-1.7	-3	51*
O=C(Nc1ccc(N=Nc2ccccc2)c(NC(=O)C2CCCO2)c1)C1CCCO1 (centres undefined)	-6	.	-2	-0.36	14	-6
Cc1cc2nc3c(=O)[nH]c(=O)[nH]c3nc2c([N+](=O)[O-])c1N	73*	.	1	i	-6	-148
Cc1ccc(C(=O)N(CCCN(C)C)c2nc3ccc(Cl)cc3s2)cc1C	-4	0.57	-5	-0.3	89*	-5
COC(=O)Cn1c(=NC(=O)c2sc3ccccc3c2Cl)sc2cc(S(N)(=O)=O)ccc21	86*[fluorescence artefact?]	-0.22	-13	0.74	-4	-4
Oc1ccc(/C=N/NC(=S)Nc2cccnc2)cc1O	84*[fluorescence artefact?]	0.44	-11	0.45	-9	8
O=C1S/C(=C\c2ccc(O)c([N+](=O)[O-])c2)C(=O)N1c1ccccc1Cl	-4	-3.6*	-1	-3.5*	80*	-2
COCCCNCCCOc1ccc(Cl)cc1Br	74*	.	-3	0.045	8	-19

Assay outcomes: PubChem BioAssay, several laboratories
